Source: ChEMBL document CHEMBL1255284, “Aspergillus section Fumigati: antifungal susceptibility patterns and sequence-based identification” (2008)
Converted amounts (≈) assume the structure as drawn.

Experiments:
[1] = test system: Aspergillus lentulus; assay: Antimicrobial activity against Aspergillus lentulus isolate CNM-CM-1290 obtained from sputum of patient after 48 hrs by broth microdilution method; assay type: functional; settings: isolate CNM-CM-1290, 48 h
Summary of the method: (§1)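 CLSI M38-A broth microdilution with modifications: RPMI 1640 with L-glutamine, 2% glucose, buffered to pH 7 with 0.165 M MOPS. Inoculum of 1 × 10^5 to 5 × 10^5 CFU/ml from 3- to 5-day-old cultures. Incubated 35°C, 48 h, humid. Visual reading with a mirror. MIC is complete growth inhibition; echinocandin MEC is hyphal morphological alteration. Azoles 8 to 0.015 μg/ml; others 16 to 0.03 μg/ml.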

[2] = test system: Aspergillus lentulus; assay: Antimicrobial activity against Aspergillus lentulus isolate CNM-CM-3134 obtained from sputum of patient after 48 hrs by broth microdilution method; assay type: functional; settings: isolate CNM-CM-3134, 48 h; summary of the method: as §1
[3] = test system: Aspergillus lentulus; assay: Antimicrobial activity against Aspergillus lentulus isolate CNM-CM-3364 obtained from bronchoalveolar lavage fluid of patient after 48 hrs by broth microdilution method; assay type: functional; settings: isolate CNM-CM-3364, Lung; summary of the method: as §1
[4] = test system: Aspergillus lentulus; assay: Antimicrobial activity against Aspergillus lentulus isolate CNM-CM-3537 obtained from sputum of patient after 48 hrs by broth microdilution method; assay type: functional; settings: isolate CNM-CM-3537, 48 h; summary of the method: as §1
[5] = test system: Aspergillus lentulus; assay: Antimicrobial activity against Aspergillus lentulus isolate CNM-CM-3538 obtained from sputum of patient after 48 hrs by broth microdilution method; assay type: functional; settings: isolate CNM-CM-3538, 48 h; summary of the method: as §1
[6] = test system: Aspergillus lentulus; assay: Antimicrobial activity against Aspergillus lentulus isolate CNM-CM-3583 obtained from sputum of patient after 48 hrs by broth microdilution method; assay type: functional; settings: isolate CNM-CM-3583, 48 h; summary of the method: as §1
[7] = test system: Aspergillus lentulus; assay: Antimicrobial activity against Aspergillus lentulus isolate CNM-CM-3599 obtained from sputum of patient after 48 hrs by broth microdilution method; assay type: functional; settings: isolate CNM-CM-3599, 48 h; summary of the method: as §1
[8] = test system: Aspergillus lentulus; assay: Antimicrobial activity against Aspergillus lentulus isolate CNM-CM-4330 obtained from sputum of patient after 48 hrs by broth microdilution method; assay type: functional; settings: isolate CNM-CM-4330, 48 h; summary of the method: as §1
[9] = test system: Aspergillus lentulus; assay: Antimicrobial activity against Aspergillus lentulus isolate CNM-CM-4370 obtained from sputum of patient after 48 hrs by broth microdilution method; assay type: functional; settings: isolate CNM-CM-4370, 48 h; summary of the method: as §1
[10] = test system: Aspergillus lentulus; assay: Antimicrobial activity against Aspergillus lentulus isolate CNM-CM-4387 obtained from sputum of patient after 48 hrs by broth microdilution method; assay type: functional; settings: isolate CNM-CM-4387, 48 h; summary of the method: as §1
[11] = test system: Aspergillus lentulus; assay: Antimicrobial activity against Aspergillus lentulus isolate CNM-CM-4415 obtained from sputum of patient after 48 hrs by broth microdilution method; assay type: functional; settings: isolate CNM-CM-4415, 48 h; summary of the method: as §1
[12] = test system: Aspergillus lentulus; assay: Antimicrobial activity against Aspergillus lentulus isolate CNM-CM-4420 obtained from nail of patient after 48 hrs by broth microdilution method; assay type: functional; settings: isolate CNM-CM-4420, 48 h; summary of the method: as §1
[13] = test system: Aspergillus lentulus; assay: Antimicrobial activity against Aspergillus lentulus isolate CNM-CM-4426 obtained from sputum of patient after 48 hrs by broth microdilution method; assay type: functional; settings: isolate CNM-CM-4426, 48 h; summary of the method: as §1
[14] = test system: Aspergillus lentulus; assay: Antimicrobial activity against Aspergillus lentulus isolate CNM-CM-4428 obtained from skin of patient after 48 hrs by broth microdilution method; assay type: functional; settings: isolate CNM-CM-4428, 48 h; summary of the method: as §1
[15] = test system: Aspergillus fumisynnematus; assay: Antimicrobial activity against Aspergillus fumisynnematus isolate CNM-CM-4063 obtained from bronchoalveolar aspirate of patient after 48 hrs by broth microdilution method; assay type: functional; settings: isolate CNM-CM-4063, Lung; summary of the method: as §1
[16] = test system: Neosartorya hiratsukae; assay: Antimicrobial activity against Neosartorya hiratsukae isolate CNM-CM-3303 obtained from skin of patient after 48 hrs by broth microdilution method; assay type: functional; settings: Aspergillus hiratsukae, isolate CNM-CM-3303, 48 h; summary of the method: as §1
[17] = test system: Neosartorya hiratsukae; assay: Antimicrobial activity against Neosartorya hiratsukae isolate CNM-CM-3305 obtained from skin of patient after 48 hrs by broth microdilution method; assay type: functional; settings: Aspergillus hiratsukae, isolate CNM-CM-3305, 48 h; summary of the method: as §1
[18] = test system: Neosartorya hiratsukae; assay: Antimicrobial activity against Neosartorya hiratsukae isolate CNM-CM-3764 obtained from oropharyngeal exudate of patient after 48 hrs by broth microdilution method; assay type: functional; settings: Aspergillus hiratsukae, isolate CNM-CM-3764, 48 h; summary of the method: as §1
[19] = test system: Neosartorya hiratsukae; assay: Antimicrobial activity against Neosartorya hiratsukae isolate CNM-CM-3740 obtained from oropharyngeal exudate of patient after 48 hrs by broth microdilution method; assay type: functional; settings: Aspergillus hiratsukae, isolate CNM-CM-3740, 48 h; summary of the method: as §1
[20] = test system: Neosartorya hiratsukae; assay: Antimicrobial activity against Neosartorya hiratsukae isolate CNM-CM-4328 obtained from cornea of patient after 48 hrs by broth microdilution method; assay type: functional; settings: Aspergillus hiratsukae, isolate CNM-CM-4328, Cornea; summary of the method: as §1
[21] = test system: Neosartorya pseudofischeri; assay: Antimicrobial activity against Neosartorya pseudofischeri isolate CNM-CM-3769 obtained from sputum of patient after 48 hrs by broth microdilution method; assay type: functional; settings: Aspergillus thermomutatus
Summary of the method: (§2)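 CLSI M38-A broth microdilution with modifications: RPMI 1640 with L-glutamine, MOPS-buffered to pH 7, plus 2% glucose. Inoculum 1 × 10^5 to 5 × 10^5 CFU/ml from 3–5-day cultures. Incubated at 35°C for 48 h, humid. Read visually with a mirror. MIC = complete growth inhibition; echinocandin MEC = altered hyphal morphology. QC strain A. fumigatus ATCC 2004305.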

[22] = test system: Neosartorya pseudofischeri; assay: Antimicrobial activity against Neosartorya pseudofischeri isolate CNM-CM-2270 obtained from sputum of patient after 48 hrs by broth microdilution method; assay type: functional; settings: Aspergillus thermomutatus, isolate CNM-CM-2270, 48 h; summary of the method: as §2
[23] = test system: Neosartorya pseudofischeri; assay: Antimicrobial activity against Neosartorya pseudofischeri isolate CNM-CM-4060 obtained from sputum of patient after 48 hrs by broth microdilution method; assay type: functional; settings: Aspergillus thermomutatus; summary of the method: as §2
[24] = test system: Neosartorya pseudofischeri; assay: Antimicrobial activity against Neosartorya pseudofischeri isolate CNM-CM-3914 obtained from nail of patient after 48 hrs by broth microdilution method; assay type: functional; settings: Aspergillus thermomutatus, isolate CNM-CM-3914, 48 h; summary of the method: as §2
[25] = test system: Aspergillus viridinutans; assay: Antimicrobial activity against Aspergillus viridinutans isolate CNM-CM-3147 obtained from oropharyngeal exudate of patient after 48 hrs by broth microdilution method; assay type: functional; settings: isolate CNM-CM-3147, 48 h; summary of the method: as §1
[26] = test system: Aspergillus viridinutans; assay: Antimicrobial activity against Aspergillus viridinutans isolate CNM-CM-4518 obtained from nail of patient after 48 hrs by broth microdilution method; assay type: functional; settings: isolate CNM-CM-4518, 48 h; summary of the method: as §1
[27] = test system: Aspergillus fumigatus; assay: Antimicrobial activity against Aspergillus fumigatus ATCC 2004305 after 48 hrs by broth microdilution method; assay type: functional; settings: ATCC 2004305, 48 h
[28] = test system: Aspergillus fumigatiaffinis; assay: Antimicrobial activity against Aspergillus fumigatiaffinis isolate CNM-CM-2280 obtained from sputum of patient after 48 hrs by broth microdilution method; settings: isolate CNM-CM-2280, 48 h
[29] = test system: Aspergillus fumigatiaffinis; assay: Antimicrobial activity against Aspergillus fumigatiaffinis isolate CNM-CM-3227 obtained from bronchoalveolar lavage fluid of patient after 48 hrs by broth microdilution method; settings: isolate CNM-CM-3227, Lung

CC[C@H](C)C[C@H](C)CCCCCCCCC(=O)N[C@H]1C[C@@H](O)[C@@H](NCCN)NC(=O)[C@@H]2[C@@H](O)CCN2C(=O)[C@H]([C@H](O)CCN)NC(=O)[C@H]([C@H](O)[C@@H](O)c2ccc(O)cc2)NC(=O)[C@@H]2C[C@@H](O)CN2C(=O)[C@H]([C@@H](C)O)NC1=O [CASPOFUNGIN]
minimal effective concentration ([1]; read-out: MEC): 0.28 µg/mL | minimal effective concentration ([2]; read-out: MEC): 0.38 µg/mL | minimal effective concentration ([3]; read-out: MEC): 0.18 µg/mL | minimal effective concentration ([4]; read-out: MEC): 0.42 µg/mL | minimal effective concentration ([5]; read-out: MEC): 0.11 µg/mL | minimal effective concentration ([6]; read-out: MEC): 1 µg/mL | minimal effective concentration ([7]; read-out: MEC): 0.26 µg/mL | minimal effective concentration ([8]; read-out: MEC): 1.2 µg/mL | minimal effective concentration ([9]; read-out: MEC): 0.91 µg/mL | minimal effective concentration ([10]; read-out: MEC): 0.25 µg/mL | minimal effective concentration ([11]; read-out: MEC): 0.25 µg/mL | minimal effective concentration ([12]; read-out: MEC): 0.33 µg/mL | minimal effective concentration ([13]; read-out: MEC): 0.22 µg/mL | minimal effective concentration ([14]; read-out: MEC): 0.29 µg/mL | minimal effective concentration ([15]; read-out: MEC): 0.5 µg/mL | minimal effective concentration ([16]; read-out: MEC): 0.34 µg/mL | minimal effective concentration ([17]; read-out: MEC): 0.03 µg/mL | minimal effective concentration ([18]; read-out: MEC): 0.26 µg/mL | minimal effective concentration ([19]; read-out: MEC): 0.66 µg/mL | minimal effective concentration ([20]; read-out: MEC): 0.03 µg/mL | minimal effective concentration ([21]; read-out: MEC): 0.12 µg/mL | minimal effective concentration ([22]; read-out: MEC): 0.51 µg/mL | minimal effective concentration ([23]; read-out: MEC): 0.62 µg/mL | minimal effective concentration ([24]; read-out: MEC): 1 µg/mL | minimal effective concentration ([25]; read-out: MEC): 0.67 µg/mL | minimal effective concentration ([26]; read-out: MEC): 1 µg/mL | minimal effective concentration ([27]; read-out: MEC): 0.12 µg/mL | minimal effective concentration ([28]; read-out: MEC): 1.3 µg/mL | minimal effective concentration ([29]; read-out: MEC): 0.16 µg/mL

CCC(C)n1ncn(-c2ccc(N3CCN(c4ccc(OCC5COC(Cn6cncn6)(c6ccc(Cl)cc6Cl)O5)cc4)CC3)cc2)c1=O (stereo not drawn) [ITRACONAZOLE]
MIC [1]: 9.25 µg/mL (≈ 13.1 µM) | MIC [2]: 10.2 µg/mL (≈ 14.5 µM) | MIC [3]: 8 µg/mL (≈ 11.3 µM) | MIC [4]: 8.25 µg/mL (≈ 11.7 µM) | MIC [5]: 8.25 µg/mL (≈ 11.7 µM) | MIC [6]: 0.43 µg/mL (≈ 0.609 µM) | MIC [7]: 0.5 µg/mL (≈ 0.709 µM) | MIC [8]: 6 µg/mL (≈ 8.5 µM) | MIC [9]: 8 µg/mL (≈ 11.3 µM) | MIC [10]: 8 µg/mL (≈ 11.3 µM) | MIC [11]: 16 µg/mL (≈ 22.7 µM) | MIC [12]: 8 µg/mL (≈ 11.3 µM) | MIC [13]: 6.66 µg/mL (≈ 9.44 µM) | MIC [14]: 7 µg/mL (≈ 9.92 µM) | MIC [15]: 0.25 µg/mL (≈ 0.354 µM) | MIC [16]: 0.12 µg/mL (≈ 0.17 µM) | MIC [17]: 0.185 µg/mL (≈ 0.262 µM) | MIC [18]: 0.33 µg/mL (≈ 0.468 µM) | MIC [19]: 0.16 µg/mL (≈ 0.227 µM) | MIC [20]: 0.25 µg/mL (≈ 0.354 µM) | MIC [21]: 8 µg/mL (≈ 11.3 µM) | MIC [22]: 8 µg/mL (≈ 11.3 µM) | MIC [23]: 11 µg/mL (≈ 15.6 µM) | MIC [24]: 16 µg/mL (≈ 22.7 µM) | MIC [25]: 14.4 µg/mL (≈ 20.4 µM) | MIC [26]: 16 µg/mL (≈ 22.7 µM) | MIC [27]: 0.125 µg/mL (≈ 0.177 µM) | MIC [28]: 6.66 µg/mL (≈ 9.44 µM) | MIC [29]: 8 µg/mL (≈ 11.3 µM)
